Converted amounts (≈) assume the structure as drawn.
How the values were obtained:
Streptococcus pneumoniae = experiment: Antibacterial activity against Streptococcus pneumoniae MTCC 1936 after 24 hrs by broth microdilution method; format: functional
Clostridium tetani = experiment: Antibacterial activity against Clostridium tetani MTCC 449 after 24 hrs by broth microdilution method; format: functional
Vibrio cholerae = experiment: Antibacterial activity against Vibrio cholerae MTCC 3906 after 24 hrs by broth microdilution method; format: functional
Salmonella typhi = experiment: Antibacterial activity against Salmonella typhi MTCC 98 after 24 hrs by broth microdilution method; format: functional, Salmonella enterica subsp. enterica serovar Typhi
Bacillus subtilis = experiment: Antibacterial activity against Bacillus subtilis MTCC 441 after 24 hrs by broth microdilution method; format: functional
Escherichia coli = experiment: Antibacterial activity against Escherichia coli MTCC 443 after 24 hrs by broth microdilution method; format: functional
[1] = Antioxidant activity assessed as ascorbic acid equivalent ferric ion reducing activity per 100 gram at 200 ug/ml by FRAP assay; format: functional
Candida albicans = experiment: Antifungal activity against Candida albicans MTCC 227 after 48 hrs by broth microdilution method; format: functional
[2] = system: Mycobacterium tuberculosis; experiment: Antimycobacterial activity against Mycobacterium tuberculosis H37Rv at 250 ug/ml; format: functional
Summary of the method: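 M. tuberculosis H37Rv tested on L.J. (Löwenstein–Jensen) medium.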

Aspergillus fumigatus = experiment: Antifungal activity against Aspergillus fumigatus MTCC 3008 after 48 hrs by broth microdilution method; format: functional
[3] = Salmonella enterica, MTCC 98, 24 h

Row | Compound | MIC (Streptococcus pneumoniae; MTCC 1936, 24 h) | MIC (Clostridium tetani; MTCC 449, 24 h) | MIC (Vibrio cholerae; MTCC 3906, 24 h) | MIC (Salmonella typhi; [3]) | MIC (Bacillus subtilis; MTCC 441, 24 h) | MIC (Escherichia coli; MTCC 443, 24 h) | Activity [1] | MIC (Candida albicans; MTCC 227, 48 h) | inhibition at 250 µg/mL [2] | MIC (Aspergillus fumigatus; MTCC 3008, 48 h) | MIC (Streptococcus pneumoniae) | MIC (Clostridium tetani) | MIC (Vibrio cholerae) | MIC (Salmonella typhi; Salmonella enterica subsp. enterica serovar Typhi) | MIC (Bacillus subtilis) | MIC (Escherichia coli) | MIC (Candida albicans) | MIC (Aspergillus fumigatus)
1 | CC1(C)S[C@@H]2[C@H](NC(=O)[C@H](N)c3ccccc3)C(=O)N2[C@H]1C(=O)O [AMPICILLIN] | 100 µg/mL (≈ 286 µM) | 250 µg/mL (≈ 715 µM) | 100 µg/mL (≈ 286 µM) | 100 µg/mL (≈ 286 µM) | 250 µg/mL (≈ 715 µM) | 100 µg/mL (≈ 286 µM) |  |  |  |  |  |  |  |  |  |  |  | 
2 | Cc1nn(-c2ccc(Cl)c(Cl)c2)c2c1[C@@H]1c3c(ccc4c(C)cc(=O)oc34)OC[C@@H]1CO2 | 250 µg/mL (≈ 533 µM) | 100 µg/mL (≈ 213 µM) | 125 µg/mL (≈ 266 µM) | 250 µg/mL (≈ 533 µM) | 250 µg/mL (≈ 533 µM) | 250 µg/mL (≈ 533 µM) | 120 mmol | 500 µg/mL (≈ 1070 µM) | 20% | 500 µg/mL (≈ 1070 µM) |  |  |  |  |  |  |  | 
3 | Cc1nn(-c2ccccc2Cl)c2c1[C@@H]1c3c(ccc4c(C)cc(=O)oc34)OC[C@@H]1C(C)(C)O2 | 250 µg/mL (≈ 540 µM) | 250 µg/mL (≈ 540 µM) | 250 µg/mL (≈ 540 µM) | 125 µg/mL (≈ 270 µM) | 100 µg/mL (≈ 216 µM) | 125 µg/mL (≈ 270 µM) | 210 mmol | 1000 µg/mL (≈ 2160 µM) | 40% | 200 µg/mL (≈ 432 µM) |  |  |  |  |  |  |  | 
4 | COC1=CC(=O)C[C@@H](C)[C@]12Oc1c(Cl)c(OC)cc(OC)c1C2=O [GRISEOFULVIN] |  |  |  |  |  |  |  | 500 µg/mL (≈ 1420 µM) |  | 100 µg/mL (≈ 283 µM) |  |  |  |  |  |  |  | 
5 | Cc1nn(-c2ccccc2)c2c1[C@@H]1c3c(ccc4c(C)cc(=O)oc34)OC[C@@H]1C(C)(C)O2 | 200 µg/mL (≈ 467 µM) | 500 µg/mL (≈ 1170 µM) | 250 µg/mL (≈ 583 µM) | 250 µg/mL (≈ 583 µM) | 200 µg/mL (≈ 467 µM) | 250 µg/mL (≈ 583 µM) | 146 mmol | 1000 µg/mL (≈ 2330 µM) | 65% | 200 µg/mL (≈ 467 µM) |  |  |  |  |  |  |  | 
6 | Cc1ccc(-n2nc(C)c3c2OC(C)(C)[C@H]2CSc4nc5c(C)cccc5cc4[C@@H]32)cc1 (single isomer, unassigned) | 100 µg/mL (≈ 226 µM) | 200 µg/mL (≈ 453 µM) | 200 µg/mL (≈ 453 µM) | 125 µg/mL (≈ 283 µM) | 100 µg/mL (≈ 226 µM) | 125 µg/mL (≈ 283 µM) | 161 mmol | 250 µg/mL (≈ 566 µM) | 91% | 500 µg/mL (≈ 1130 µM) |  |  |  |  |  |  |  | 
7 | Cc1nn(-c2ccc([N+](=O)[O-])cc2)c2c1[C@@H]1c3c(ccc4c(C)cc(=O)oc34)OC[C@@H]1C(C)(C)O2 | 200 µg/mL (≈ 422 µM) | 200 µg/mL (≈ 422 µM) | 200 µg/mL (≈ 422 µM) | 125 µg/mL (≈ 264 µM) | 200 µg/mL (≈ 422 µM) | 200 µg/mL (≈ 422 µM) | 138 mmol | 250 µg/mL (≈ 528 µM) | 88% | 500 µg/mL (≈ 1060 µM) |  |  |  |  |  |  |  | 
8 | GENTAMICIN |  |  |  |  |  |  |  |  |  |  | 0.5 µg/mL | 5 µg/mL | 5 µg/mL | 5 µg/mL | 1 µg/mL | 0.05 µg/mL |  | 
9 | Cc1ccc(-n2nc(C)c3c2OC(C)(C)[C@H]2COc4ccc5c(C)cc(=O)oc5c4[C@@H]32)cc1 | 100 µg/mL (≈ 226 µM) | 250 µg/mL (≈ 565 µM) | 500 µg/mL (≈ 1130 µM) | 250 µg/mL (≈ 565 µM) | 250 µg/mL (≈ 565 µM) | 100 µg/mL (≈ 226 µM) | 240 mmol | 250 µg/mL (≈ 565 µM) | 32% | 250 µg/mL (≈ 565 µM) |  |  |  |  |  |  |  | 
10 | Cc1ccc(-n2nc(C)c3c2OC[C@H]2COc4ccc5c(C)cc(=O)oc5c4[C@@H]32)cc1 | 250 µg/mL (≈ 603 µM) | 200 µg/mL (≈ 483 µM) | 200 µg/mL (≈ 483 µM) | 250 µg/mL (≈ 603 µM) | 250 µg/mL (≈ 603 µM) | 200 µg/mL (≈ 483 µM) | 213 mmol | 1000 µg/mL (≈ 2410 µM) | 32% | 250 µg/mL (≈ 603 µM) |  |  |  |  |  |  |  | 
11 | Cc1nn(-c2cccc(Cl)c2)c2c1[C@@H]1c3cc4ccccc4nc3SC[C@@H]1CO2 | 250 µg/mL (≈ 595 µM) | 125 µg/mL (≈ 298 µM) | 200 µg/mL (≈ 476 µM) | 100 µg/mL (≈ 238 µM) | 200 µg/mL (≈ 476 µM) | 62.5 µg/mL (≈ 149 µM) | 128 mmol | > 1000 µg/mL | 61% | 1000 µg/mL (≈ 2380 µM) |  |  |  |  |  |  |  | 
12 | O=C(N[C@H](CO)[C@H](O)c1ccc([N+](=O)[O-])cc1)C(Cl)Cl [CHLORAMPHENICOL] | 50 µg/mL (≈ 155 µM) | 50 µg/mL (≈ 155 µM) | 50 µg/mL (≈ 155 µM) | 50 µg/mL (≈ 155 µM) | 50 µg/mL (≈ 155 µM) | 50 µg/mL (≈ 155 µM) |  |  |  |  |  |  |  |  |  |  |  | 
13 | NYSTATIN |  |  |  |  |  |  |  |  |  |  |  |  |  |  |  |  | 100 µg/mL | 100 µg/mL
14 | Cc1nn(-c2ccc([N+](=O)[O-])cc2)c2c1[C@@H]1c3cc4cccc(C)c4nc3SC[C@@H]1CO2 | 200 µg/mL (≈ 450 µM) | 200 µg/mL (≈ 450 µM) | 250 µg/mL (≈ 562 µM) | 62.5 µg/mL (≈ 141 µM) | 250 µg/mL (≈ 562 µM) | 100 µg/mL (≈ 225 µM) | 49.8 mmol | > 1000 µg/mL | 20% | > 1000 µg/mL |  |  |  |  |  |  |  | 
15 | Cc1nn(-c2ccccc2Cl)c2c1[C@@H]1c3cc4cccc(C)c4nc3SC[C@@H]1C(C)(C)O2 (single isomer, unassigned) | 250 µg/mL (≈ 541 µM) | 100 µg/mL (≈ 216 µM) | 200 µg/mL (≈ 433 µM) | 100 µg/mL (≈ 216 µM) | 250 µg/mL (≈ 541 µM) | 200 µg/mL (≈ 433 µM) | 115 mmol | 250 µg/mL (≈ 541 µM) | 50% | 500 µg/mL (≈ 1080 µM) |  |  |  |  |  |  |  | 

Source: ChEMBL document CHEMBL2331438, “An efficient domino reaction in ionic liquid: synthesis and biological evaluation of some pyrano- and thiopyrano-fused heterocycles” (2013)
